Measurements from different studies.
Each line is one published result; the experiments were not run side by side.

| Compound | tested on | assay | system | conditions | endpoint | value |
| --- | --- | --- | --- | --- | --- | --- |
| O=C(CO/N=c1\cc2n(-c3ccc(Cl)cc3)c3ccccc3nc-2cc1Nc1ccc(Cl)cc1)NCc1ccc2c(c1)CCO2 | Mycobacterium avium | microbial growth | ATCC700898 |  | MIC | 1.88 µM |
| COc1cccc2c1C(=O)c1c(O)c3c(c(O)c1C2=O)C[C@@](O)(C(=O)CO)C[C@@H]3O[C@H]1C[C@H](N)[C@H](O)[C@H](C)O1 | NCI-H1975 | cell growth or viability, MTT |  | 72 h | IC50 | 0.34 µM |
| O/N=c1\cc2n(-c3ccc(Cl)cc3)c3ccccc3nc-2cc1Nc1ccc(Cl)cc1 | Mycobacterium avium | microbial growth | ATCC700898 |  | MIC | 1.88 µM |
| C=CC(=O)NC1CCN(c2ncc3ncnc(Nc4ccc(Oc5ccc6c(c5)ncn6C)c(C)c4)c3n2)CC1 | HCC1428 | cell growth or viability |  |  | EC50 | 7.04 µM |
| O=C(c1ccc(Oc2cccc(-c3ccccc3)c2)c([N+](=O)[O-])c1)C(Cl)Cl | NCI-H1975 | cell growth or viability, MTT |  | 2.5 µM | inhibition | 98.1% |
| CCCCCc1nc(N)nc(N)c1OCCCOc1ccccc1CCC(=O)O | Mycobacterium avium | microbial growth, resazurin |  |  | MIC | 0.6 µg/mL |
| CC(C)/N=c1\cc2n(-c3ccc(Cl)cc3)c3ccccc3nc-2cc1Nc1ccc(Cl)cc1 | Mycobacterium avium | microbial growth | ATCC700898 |  | MIC | 0.06 µM |
| O=C(c1ccc(Oc2ccc3c(c2)OCO3)c([N+](=O)[O-])c1)C(Cl)Cl | NCI-H1975 | cell growth or viability, MTT |  | 2.5 µM | inhibition | 97.3% |
| CN(Cc1ccc(C2(C(F)(F)F)CC2)cc1)Cc1cccc2ccccc12 | Trichophyton rubrum | microbial growth, disc diffusion | ATCC28188 | 0.064 µg/mL, 6 days | inhibition zone | ≥ 55 mm |
| COc1cccc(-c2nc(N)nc(N)c2OCCCOc2ccccc2CCC(=O)O)c1 | Mycobacterium avium | microbial growth, resazurin |  |  | MIC | 5.6 µg/mL |
| CC(=O)Nc1ccc(Oc2ccc(C(=O)C(Cl)Cl)cc2[N+](=O)[O-])cc1Cl | NCI-H1975 | cell growth or viability, MTT |  | 2.5 µM | inhibition | 96.5% |
| CO/N=c1\cc2n(-c3ccc(Cl)cc3)c3ccccc3nc-2cc1Nc1ccc(Cl)cc1 | Mycobacterium avium | microbial growth |  | clinical isolate | MIC | > 30 µM |
| N#Cc1ccc(Oc2ccc(C(=O)C(Cl)Cl)cc2[N+](=O)[O-])cc1 | NCI-H1975 | cell growth or viability, MTT |  | 2.5 µM | inhibition | 96.8% |
| NCC[C@H](O)C(=O)N[C@@H]1C[C@H](N)[C@@H](O[C@H]2O[C@H](CN)[C@@H](O)[C@H](O)[C@H]2O)[C@H](O)[C@H]1O[C@H]1O[C@H](CO)[C@@H](O)[C@H](N)[C@H]1O | Mycobacterium avium | microbial growth, resazurin |  |  | MIC | 1.7 µg/mL |
| O=C(CO/N=c1\cc2n(-c3ccc(Cl)cc3)c3ccccc3nc-2cc1Nc1ccc(Cl)cc1)NCc1ccc(C(F)(F)F)cc1 | Mycobacterium avium | microbial growth |  | clinical isolate | MIC | > 30 µM |
| CN(Cc1ccc(C(C)(C)C)cc1)Cc1cccc2ccccc12 | Trichophyton rubrum | microbial growth, disc diffusion | ATCC28188 | 0.512 µg/mL, 6 days | inhibition zone | ≥ 55 mm |
| CC(=O)OCCCOc1ccc(C(=O)C(Cl)Cl)cc1[N+](=O)[O-] | NCI-H1975 | cell growth or viability, MTT |  | 2.5 µM | inhibition | 78.2% |
| CCOC(=O)CNC(=O)CO/N=c1\cc2n(-c3ccc(Cl)cc3)c3ccccc3nc-2cc1Nc1ccc(Cl)cc1 | Mycobacterium avium | microbial growth | ATCC700898 |  | MIC | 1.88 µM |
